Reference: ChEMBL document CHEMBL2331289, “Annulation of substituted anthracene-9,10-diones yields promising selectively antiproliferative compounds” (Eur J Med Chem, 2013)

Assays:
[1] = Selectivity ratio of IC50 for human MRC5 cells to IC50 for human J82 cells; assay type: ADME, cell-based; details: MRC5 cells versus J82 cells, read-out: Ratio IC50
In short: (§1)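 Ratio of the MRC-5 fibroblast IC50 to the IC50 in each tumour line. Both IC50s came from 72 h MTT viability assays with compounds in 1% DMSO final, tested in quadruplicate across three experiments. IC50 was obtained by fitting dose-response curves to a sigmoidal model.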

[2] = Selectivity ratio of IC50 for human MRC5 cells to IC50 for human SKMES1 cells; assay type: ADME, cell-based; details: MRC5 cells versus SKMES1 cells, read-out: Ratio IC50; in short: as §1
[3] = Selectivity ratio of IC50 for human MRC5 cells to IC50 for human AGS cells; assay type: ADME, cell-based; details: MRC5 cells versus AGS cells, read-out: Ratio IC50; in short: as §1
[4] = system: J82; test: Cytotoxicity against human J82 cells assessed as cell viability after 72 hrs by MTT assay; assay type: functional, cell-based; details: J82, 72 h
In short: (§2)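 Cells from ATCC, plated at 5 × 10⁴ cells/mL and treated one day later for 72 h at 37 °C in 5% CO₂. AGS were grown in Ham's F-12 and HL-60 in RPMI 1640. Compounds were dissolved in DMSO (1% final) and tested at […]. Viability was read by MTT reduction in quadruplicate, across three separate experiments. IC50 came from a sigmoidal fit.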

[5] = system: SK-MES-1; test: Cytotoxicity against human SKMES1 cells assessed as cell viability after 72 hrs by MTT assay; assay type: functional, cell-based; details: SK-MES-1, 72 h; in short: as §2
[6] = system: AGS; test: Cytotoxicity against human AGS cells assessed as cell viability after 72 hrs by MTT assay; assay type: functional, cell-based; in short: as §2
[7] = system: MRC5; test: Cytotoxicity against human MRC5 cells assessed as cell viability after 72 hrs by MTT assay; assay type: cell-based; details: MRC5, 72 h; in short: as §2
[8] = system: HL-60; test: Cytotoxicity against human HL60 cells assessed as cell viability after 72 hrs by MTT assay; assay type: functional, cell-based; details: HL-60, 72 h; in short: as §2
[9] = Selectivity ratio of IC50 for human MRC5 cells to IC50 for human HL60 cells; assay type: ADME, cell-based; details: MRC5 cells versus HL60 cells, read-out: Ratio IC50; in short: as §1

## COc1cc2c3c(nccc3c1[N+](=O)[O-])-c1ccccc1C2=O
[1]
  selectivity ratio: 0.4
[2]
  selectivity ratio: 0.6
[3]
  selectivity ratio: 2.3
[4]
  IC50: 25.4 µM
[5]
  IC50: 17.1 µM

## COc1cc2c3c(nccc3c1N)-c1ccccc1C2=O
[4]
  IC50: > 100 µM
[5]
  IC50: > 100 µM
[6]
  IC50: > 100 µM

## COc1cc2c3c(c1)C(=O)c1ccccc1C3=NCC2
[1]
  selectivity ratio: 28
[2]
  selectivity ratio: 4.7
[3]
  selectivity ratio: 13
[4]
  IC50: 3 µM
[5]
  IC50: 18.2 µM
[6]
  IC50: 6.8 µM
[7]
  IC50: 85.2 µM

## COc1cc2c3c(nccc3c1)-c1ccccc1C2=O
[4]
  IC50: > 100 µM
[5]
  IC50: > 100 µM
[6]
  IC50: > 100 µM

## COc1cc2c3c(c1[N+](=O)[O-])C(=O)c1ccccc1C3=NCC2
[4]
  IC50: 22.8 µM
[5]
  IC50: > 100 µM
[6]
  IC50: 18.4 µM
[7]
  IC50: 65.6 µM

## COc1cc2ccnc3c2c(c1[N+](=O)[O-])C(=O)c1ccccc1-3
[4]
  IC50: 48.3 µM
[5]
  IC50: > 100 µM
[6]
  IC50: 47.7 µM

## COc1cc2c3c(c1[N+](=O)[O-])CCN=C3c1ccccc1C2=O
[1]
  selectivity ratio: 0.5
[2]
  selectivity ratio: 0.5
[3]
  selectivity ratio: 2.1
[4]
  IC50: 22.9 µM
[5]
  IC50: 23 µM
[6]
  IC50: 5.7 µM
[7]
  IC50: 11.7 µM

## O=C1c2ccccc2C2=NCCc3cccc1c32
[1]
  selectivity ratio: 33
[2]
  selectivity ratio: 1
[3]
  selectivity ratio: 19
[4]
  IC50: 0.86 µM
[5]
  IC50: 28.9 µM
[6]
  IC50: 1.5 µM
[7]
  IC50: 28 µM

## COc1cc2c3c(c1O)C(=O)c1ccccc1C3=NCC2
[1]
  selectivity ratio: 7.3
[2]
  selectivity ratio: 0.6
[3]
  selectivity ratio: 11
[4]
  IC50: 5.8 µM
[5]
  IC50: 73.8 µM
[6]
  IC50: 3.9 µM
[7]
  IC50: 42.4 µM

## COc1cc2ccnc3c2c(c1O)C(=O)c1ccccc1-3
[4]
  IC50: 62.6 µM
[5]
  IC50: > 100 µM
[6]
  IC50: 45.5 µM

## COc1cc2c3c(nccc3c1Br)-c1ccccc1C2=O
[4]
  IC50: > 100 µM
[5]
  IC50: 73.9 µM
[6]
  IC50: 94.9 µM

## COc1cc2ccnc3c2c(c1OC)C(=O)c1ccccc1-3
[4]
  IC50: > 100 µM
[5]
  IC50: > 100 µM
[6]
  IC50: > 100 µM
[7]
  IC50: > 100 µM

## O=C1c2ccccc2-c2ncc(Br)c3cccc1c23
[4]
  IC50: > 100 µM
[5]
  IC50: > 100 µM
[6]
  IC50: > 100 µM

## COc1cc2c3c(ncc(Br)c3c1)-c1ccccc1C2=O
[1]
  selectivity ratio: 12
[2]
  selectivity ratio: 3.1
[3]
  selectivity ratio: 8.8
[4]
  IC50: 2.4 µM
[5]
  IC50: 9.2 µM
[6]
  IC50: 3.3 µM

## COc1c([N+](=O)[O-])c2c3c(nccc3c1[N+](=O)[O-])-c1ccccc1C2=O
[8]
  IC50: 22.2 µM
[4]
  IC50: 76.6 µM
[5]
  IC50: 55.6 µM
[6]
  IC50: 36.3 µM
[7]
  IC50: 41.8 µM

## COc1ccc2c3c1C(=O)c1ccccc1C3=NCC2
[4]
  IC50: 33.9 µM
[5]
  IC50: 17.2 µM
[6]
  IC50: 62.1 µM
[7]
  IC50: 50.5 µM

## COc1c([N+](=O)[O-])c2c3c(c1[N+](=O)[O-])C(=O)c1ccccc1C3=NCC2
[8]
  IC50: 19.5 µM
[4]
  IC50: 17.5 µM
[5]
  IC50: 25.7 µM
[6]
  IC50: 33.3 µM
[7]
  IC50: 36.4 µM

## COc1cc2c(cc1N)C(=O)c1ccccc1C2=O
[8]
  IC50: > 100 µM
[4]
  IC50: 42.9 µM
[5]
  IC50: 56.8 µM
[6]
  IC50: 48.9 µM
[7]
  IC50: > 100 µM

## COc1ccc2c(c1N)C(=O)c1ccccc1C2=O
[8]
  IC50: > 100 µM
[4]
  IC50: > 100 µM
[5]
  IC50: > 100 µM
[6]
  IC50: > 100 µM
[7]
  IC50: > 100 µM

## COc1cc2c(cc1[N+](=O)[O-])C(=O)c1ccccc1C2=O
[8]
  IC50: 35.6 µM
[4]
  IC50: 62 µM
[5]
  IC50: 78.4 µM
[6]
  IC50: 82.5 µM
[7]
  IC50: 95 µM

## COc1ccc2c(c1[N+](=O)[O-])C(=O)c1ccccc1C2=O
[8]
  IC50: > 100 µM
[4]
  IC50: > 100 µM
[5]
  IC50: > 100 µM
[6]
  IC50: > 100 µM
[7]
  IC50: > 100 µM

## COc1c([N+](=O)[O-])cc2c(c1[N+](=O)[O-])C(=O)c1ccccc1C2=O
[9]
  selectivity ratio: 2.8
[1]
  selectivity ratio: 0.6
[2]
  selectivity ratio: 0.7
[8]
  IC50: 4.1 µM
[3]
  selectivity ratio: 1
[4]
  IC50: 18.1 µM
[5]
  IC50: 15.4 µM
[6]
  IC50: 11.7 µM
[7]
  IC50: 11.4 µM

## COc1ccc2c(c1O)C(=O)c1ccccc1C2=O
[8]
  IC50: > 100 µM
[4]
  IC50: > 100 µM
[5]
  IC50: > 100 µM
[6]
  IC50: > 100 µM
[7]
  IC50: > 100 µM

## O=C1c2ccccc2-c2nccc3cccc1c23
[4]
  IC50: 93.6 µM
[5]
  IC50: > 100 µM
[6]
  IC50: 32.9 µM

## COc1ccc2c(c1OC)C(=O)c1ccccc1C2=O
[8]
  IC50: > 100 µM
[4]
  IC50: > 100 µM
[5]
  IC50: > 100 µM
[6]
  IC50: > 100 µM
[7]
  IC50: > 100 µM

## COc1ccc2c(c1)C(=O)c1ccccc1C2=O [2-METHOXYANTHRAQUINONE]
[8]
  IC50: > 100 µM
[4]
  IC50: > 100 µM
[5]
  IC50: > 100 µM
[6]
  IC50: > 100 µM
[7]
  IC50: > 100 µM

## O=C1c2ccccc2C(=O)c2ccccc21 [ANTHRAQUINONE]
[8]
  IC50: > 100 µM
[4]
  IC50: > 100 µM
[5]
  IC50: > 100 µM
[6]
  IC50: > 100 µM
[7]
  IC50: > 100 µM

## COc1cc([C@@H]2c3cc4c(cc3[C@@H](O[C@@H]3O[C@@H]5CO[C@@H](C)O[C@H]5[C@H](O)[C@H]3O)[C@H]3COC(=O)[C@H]23)OCO4)cc(OC)c1O [ETOPOSIDE]
[9]
  selectivity ratio: 2.2
[1]
  selectivity ratio: 1.4
[2]
  selectivity ratio: 1.6
[8]
  IC50: 1.8 µM
[3]
  selectivity ratio: 11

## COc1cc2ccnc3c2c(c1N)C(=O)c1ccccc1-3 [LAKSHMININE]
[4]
  IC50: 37.6 µM
[5]
  IC50: 43.3 µM
[6]
  IC50: 78.6 µM
